Measurements: ChEMBL document CHEMBL3774386, “Synthesis and structure activity relationship investigation of triazolo[1,5-a]pyrimidines as CB2 cannabinoid receptor inverse agonists” (Eur J Med Chem, 2016)

Assays:
Cannabinoid receptor 2 [1] = target: T1, Cannabinoid receptor 2 (Homo sapiens, UniProt P34972); assay: Displacement of [3H]CP-55,940 from human CB2 receptor expressed in CHO cell membranes after 60 mins by scintillation counting analysis
CHO = assay: Selectivity ratio of Ki for human CB1 receptor expressed in CHO cell membranes to Ki for human CB2 receptor expressed in CHO cell membranes; type: cell-based
Summary of the method: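 CHO membranes with human CB1 or CB2 in 50 mM Tris-HCl, 0.5% BSA, pH 7.4, 5 mM MgCl2, with 1 mM (CB1) or 2.5 mM (CB2) EDTA. Competition against 0.5 nM [3H]CP-55,940 at 30 °C for 90 min (CB1) or 60 min (CB2). GF/C filtration, scintillation counting. Ki from IC50 by Cheng–Prusoff; mean ± SEM, n = 4.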

Cannabinoid receptor 1 = Cannabinoid receptor 1 (Homo sapiens, UniProt P21554); assay: Displacement of [3H]CP-55,940 from human CB1 receptor expressed in CHO cell membranes after 90 mins by scintillation counting analysis
Sequence of Cannabinoid receptor 1 (P21554 whole entry): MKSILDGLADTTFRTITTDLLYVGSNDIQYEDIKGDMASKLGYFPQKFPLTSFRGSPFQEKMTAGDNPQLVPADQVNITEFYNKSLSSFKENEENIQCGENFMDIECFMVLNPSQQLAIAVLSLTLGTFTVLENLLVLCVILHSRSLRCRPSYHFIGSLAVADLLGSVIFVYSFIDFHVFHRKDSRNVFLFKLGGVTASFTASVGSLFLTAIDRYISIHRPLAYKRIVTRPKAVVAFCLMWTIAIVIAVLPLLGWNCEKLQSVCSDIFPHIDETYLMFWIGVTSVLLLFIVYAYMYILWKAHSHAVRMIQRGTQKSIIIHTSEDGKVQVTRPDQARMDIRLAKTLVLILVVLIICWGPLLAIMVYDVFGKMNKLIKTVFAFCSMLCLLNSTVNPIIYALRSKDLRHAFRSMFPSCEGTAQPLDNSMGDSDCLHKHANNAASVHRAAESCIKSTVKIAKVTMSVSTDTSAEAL

Cannabinoid receptor 2 [2] = target: T1, Cannabinoid receptor 2; assay: Inverse agonist activity at human CB2 receptor transfected in CHO cells assessed as increase in forksolin stimulated cAMP production at 10 uM by scintillation counting analysis relative to control; type: functional, cell-based
Cannabinoid receptor 2 [3] = target: T1, Cannabinoid receptor 2; assay: Antagonist activity at human CB2 receptor transfected in CHO cells assessed as inhibition of WIN 55,212-2 mediated suppression of forksolin induced cAMP production by scintillation counting analysis; type: functional, cell-based
Summary of the method: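 Human CB2-transfected CHO cells, 1 × 10^6 cells/assay, forskolin-stimulated, with WIN 55,212-2 (20 nM) plus compound over a concentration range. cAMP read by [3H]-cAMP competition: 150 min at 4 °C, charcoal separation, scintillation counting. IC50 derived from reversal of the WIN 55,212-2 inhibition; mean ± SEM of three experiments in duplicate.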

Cannabinoid receptor 2 [4] = target: T1, Cannabinoid receptor 2; assay: Inverse agonist activity at human CB2 receptor transfected in CHO cells assessed as increase in forksolin stimulated cAMP production at 1 uM by scintillation counting analysis relative to control; type: functional, cell-based
Cannabinoid receptor 2 [5] = target: T1, Cannabinoid receptor 2; assay: Inverse agonist activity at human CB2 receptor transfected in CHO cells assessed as increase in forksolin stimulated cAMP production by scintillation counting analysis; type: functional, cell-based
Summary of the method: (§1)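 Human CB2-transfected CHO cells detached with trypsin, 1 × 10^6 cells/assay, with forskolin and compound over a concentration curve. cAMP measured by [3H]-cAMP competition: 150 min at 4 °C, charcoal, centrifugation, supernatant counted. Expressed as % increase of forskolin-stimulated cAMP and fitted for EC50; three independent experiments in duplicate.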

Cannabinoid receptor 2 [6] = target: T1, Cannabinoid receptor 2; assay: Partial agonist activity at human CB2 receptor transfected in CHO cells assessed as forksolin stimulated cAMP production by scintillation counting analysis relative to control; type: functional, cell-based; summary of the method: as §1

T1 sequence (P34972 whole entry): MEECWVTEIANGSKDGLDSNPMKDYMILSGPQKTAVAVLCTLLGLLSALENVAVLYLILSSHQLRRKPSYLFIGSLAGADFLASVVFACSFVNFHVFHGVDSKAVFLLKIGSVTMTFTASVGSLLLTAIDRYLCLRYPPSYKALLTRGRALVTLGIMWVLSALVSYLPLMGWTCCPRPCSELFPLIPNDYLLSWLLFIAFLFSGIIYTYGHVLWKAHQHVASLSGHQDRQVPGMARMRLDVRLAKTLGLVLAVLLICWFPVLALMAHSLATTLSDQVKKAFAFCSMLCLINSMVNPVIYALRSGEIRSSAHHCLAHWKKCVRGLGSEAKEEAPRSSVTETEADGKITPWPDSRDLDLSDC

CCCCCn1cc(C(=O)NC2CCCCCC2)c(=O)n2ncnc12
Ki (Cannabinoid receptor 2 [1]): 514 nM
Ratio Ki (CHO): 1
Ki (Cannabinoid receptor 1): 0.717 µM

CCCCCn1cc(C(=O)NC2CCCCC2)c(=O)n2nc(C)nc12
Ki (Cannabinoid receptor 2 [1]): 674 nM
Ratio Ki (CHO): 1
Ki (Cannabinoid receptor 1): 0.488 µM

CCCCCn1cc(C(=O)NC23CC4CC(CC(C4)C2)C3)c(=O)n2nc(-c3cccnc3)nc12
Ki (Cannabinoid receptor 2 [1]): 228 nM
Ratio Ki (CHO): > 44
Ki (Cannabinoid receptor 1): > 10 µM

CCCCCn1cc(C(=O)NC2CCCCC2)c(=O)n2nc(-c3ccc(Cl)cc3)nc12
Ki (Cannabinoid receptor 2 [1]): 117 nM
Ratio Ki (CHO): 40
Ki (Cannabinoid receptor 1): 4.72 µM

CCCCCn1cc(C(=O)NC2CCCCCC2)c(=O)n2nc(-c3ccc(C)cc3)nc12
Ki (Cannabinoid receptor 2 [1]): 22 nM
Emax (Cannabinoid receptor 2 [2]): 132%
IC50 (Cannabinoid receptor 2 [3]): 64 nM
Emax (Cannabinoid receptor 2 [4]): 53%
Ratio Ki (CHO): 289
Ki (Cannabinoid receptor 1): 6.35 µM
EC50 (Cannabinoid receptor 2 [5]): 393 nM

C=CCN(CC=C)c1nc2n(CCCCC)cc(C(=O)NC34CC5CC(CC(C5)C3)C4)c(=O)n2n1
Ki (Cannabinoid receptor 2 [1]): 158 nM
Ratio Ki (CHO): > 63
Ki (Cannabinoid receptor 1): > 10 µM

CCCCCn1cc(C(=O)NC2CCCCC2)c(=O)n2nc(-c3ccccc3)nc12
Ki (Cannabinoid receptor 2 [1]): 43 nM
Emax (Cannabinoid receptor 2 [2]): 132%
IC50 (Cannabinoid receptor 2 [3]): 111 nM
Emax (Cannabinoid receptor 2 [4]): 53%
Ratio Ki (CHO): 75
Ki (Cannabinoid receptor 1): 3.21 µM
EC50 (Cannabinoid receptor 2 [5]): 756 nM

CCCCCn1cc(C(=O)NC23CC4CC(CC(C4)C2)C3)c(=O)n2nc(-c3ccc(OC)cc3)nc12
Ki (Cannabinoid receptor 2 [1]): 47 nM
Emax (Cannabinoid receptor 2 [2]): 132%
IC50 (Cannabinoid receptor 2 [3]): 128 nM
Emax (Cannabinoid receptor 2 [4]): 53%
Ratio Ki (CHO): 79
Ki (Cannabinoid receptor 1): 3.72 µM
EC50 (Cannabinoid receptor 2 [5]): 858 nM

CCCCCn1cc(C(=O)NC23CC4CC(CC(C4)C2)C3)c(=O)n2ncnc12
Emax (Cannabinoid receptor 2 [2]): 132%
Emax (Cannabinoid receptor 2 [4]): 53%
Ratio Ki (CHO): 36
Emax (Cannabinoid receptor 2 [6]): 57%

CCCCCn1cc(C(=O)NC2CCCCCC2)c(=O)n2nc(-c3ccccc3)nc12
Ki (Cannabinoid receptor 2 [1]): 48 nM
Emax (Cannabinoid receptor 2 [2]): 132%
IC50 (Cannabinoid receptor 2 [3]): 142 nM
Emax (Cannabinoid receptor 2 [4]): 53%
Ratio Ki (CHO): 52
Ki (Cannabinoid receptor 1): 2.48 µM
EC50 (Cannabinoid receptor 2 [5]): 849 nM

CCCCCn1cc(C(=O)NC2CCCCC2)c(=O)n2nc(-c3ccc(C)cc3)nc12
Ki (Cannabinoid receptor 2 [1]): 31 nM
Emax (Cannabinoid receptor 2 [2]): 132%
IC50 (Cannabinoid receptor 2 [3]): 79 nM
Emax (Cannabinoid receptor 2 [4]): 53%
Ratio Ki (CHO): > 323
Ki (Cannabinoid receptor 1): > 10 µM
EC50 (Cannabinoid receptor 2 [5]): 464 nM

CCCCCn1cc(C(=O)NC2CCCCCC2)c(=O)n2nc(N3CCN(C)CC3)nc12
Ki (Cannabinoid receptor 2 [1]): 982 nM
Ratio Ki (CHO): > 10
Ki (Cannabinoid receptor 1): > 10 µM

CCCCCn1cc(C(=O)NC23CC4CC(CC(C4)C2)C3)c(=O)n2nc(N3CCOCC3)nc12
Ki (Cannabinoid receptor 2 [1]): 53 nM
Emax (Cannabinoid receptor 2 [2]): 132%
IC50 (Cannabinoid receptor 2 [3]): 162 nM
Emax (Cannabinoid receptor 2 [4]): 53%
Ratio Ki (CHO): 140
Ki (Cannabinoid receptor 1): > 10 µM
EC50 (Cannabinoid receptor 2 [5]): 670 nM

CCCCCn1cc(C(=O)NC2CCCCCC2)c(=O)n2nc(N3CCOCC3)nc12
Ki (Cannabinoid receptor 2 [1]): 566 nM
Ratio Ki (CHO): > 18
Ki (Cannabinoid receptor 1): > 10 µM

CCCCCn1cc(C(=O)NC2CCCCC2)c(=O)n2nc(N3CCOCC3)nc12
Ki (Cannabinoid receptor 2 [1]): > 10000 nM
Ki (Cannabinoid receptor 1): > 10 µM

CCCCCn1cc(C(=O)NC23CC4CC(CC(C4)C2)C3)c(=O)n2nc(C)nc12
Ki (Cannabinoid receptor 2 [1]): 383 nM
Emax (Cannabinoid receptor 2 [2]): 132%
IC50 (Cannabinoid receptor 2 [3]): 865 nM
Emax (Cannabinoid receptor 2 [4]): 53%
Ratio Ki (CHO): 1
Ki (Cannabinoid receptor 1): 0.471 µM
EC50 (Cannabinoid receptor 2 [5]): 2080 nM

CCCCCn1cc(C(=O)NC23CC4CC(CC(C4)C2)C3)c(=O)n2nc(-c3ccco3)nc12
Ki (Cannabinoid receptor 2 [1]): 45 nM
Emax (Cannabinoid receptor 2 [2]): 132%
IC50 (Cannabinoid receptor 2 [3]): 124 nM
Emax (Cannabinoid receptor 2 [4]): 53%
Ratio Ki (CHO): 26
Ki (Cannabinoid receptor 1): 1.17 µM
EC50 (Cannabinoid receptor 2 [5]): 771 nM

CCCCCn1cc(C(=O)NC23CC4CC(C)(CC(C)(C4)C2)C3)c(=O)n2ncnc12
Ki (Cannabinoid receptor 2 [1]): 25 nM
Emax (Cannabinoid receptor 2 [2]): 132%
Emax (Cannabinoid receptor 2 [4]): 53%
Ratio Ki (CHO): 25
Ki (Cannabinoid receptor 1): 0.622 µM
Emax (Cannabinoid receptor 2 [6]): 60%
EC50 (Cannabinoid receptor 2 [5]): 88 nM

CCCCCn1cc(C(=O)NC2CCCCC2)c(=O)n2nc(N(C)Cc3ccccc3)nc12
Ki (Cannabinoid receptor 2 [1]): 1330 nM
Ratio Ki (CHO): > 7
Ki (Cannabinoid receptor 1): > 10 µM

CCCCCn1cc(C(=O)NC2CCCCC2)c(=O)n2nc(N3CCN(C)CC3)nc12
Ki (Cannabinoid receptor 2 [1]): > 10000 nM
Ratio Ki (CHO): > 188
Ki (Cannabinoid receptor 1): > 10 µM

CCCCCn1cc(C(=O)NC23CC4CC(C)(CC(C)(C4)C2)C3)c(=O)n2nc(-c3ccccc3)nc12
Ki (Cannabinoid receptor 2 [1]): 8.4 nM
Emax (Cannabinoid receptor 2 [2]): 243%
IC50 (Cannabinoid receptor 2 [3]): 18.4 nM
Ratio Ki (CHO): 77
Ki (Cannabinoid receptor 1): 0.653 µM
EC50 (Cannabinoid receptor 2 [5]): 489 nM

C=CCN(CC=C)c1nc2n(CCCCC)cc(C(=O)NC3CCCCC3)c(=O)n2n1
Ki (Cannabinoid receptor 2 [1]): 1350 nM
Ratio Ki (CHO): > 7
Ki (Cannabinoid receptor 1): > 10 µM

CCCCCn1cc(C(=O)NC23CC4CC(CC(C4)C2)C3)c(=O)n2nc(-c3ccc(Cl)cc3)nc12
Ki (Cannabinoid receptor 2 [1]): 11.3 nM
Emax (Cannabinoid receptor 2 [2]): 223%
IC50 (Cannabinoid receptor 2 [3]): 24.6 nM
Ratio Ki (CHO): 462
Ki (Cannabinoid receptor 1): 5.22 µM
EC50 (Cannabinoid receptor 2 [5]): 637 nM

CCCCCn1cc(C(=O)NC23CC4CC(CC(C4)C2)C3)c(=O)n2nc(-c3ccc(C)cc3)nc12
Ki (Cannabinoid receptor 2 [1]): 6.8 nM
Emax (Cannabinoid receptor 2 [2]): 256%
IC50 (Cannabinoid receptor 2 [3]): 12.6 nM
Ratio Ki (CHO): 223
Ki (Cannabinoid receptor 1): 1.52 µM
EC50 (Cannabinoid receptor 2 [5]): 652 nM

CCCCCn1cc(C(=O)NC23CC4CC(CC(C4)C2)C3)c(=O)n2nc(N(C)Cc3ccccc3)nc12
Ki (Cannabinoid receptor 2 [1]): 21 nM
Emax (Cannabinoid receptor 2 [2]): 132%
IC50 (Cannabinoid receptor 2 [3]): 29 nM
Emax (Cannabinoid receptor 2 [4]): 53%
Ratio Ki (CHO): > 476
Ki (Cannabinoid receptor 1): > 10 µM
EC50 (Cannabinoid receptor 2 [5]): 453 nM

CCCCCn1cc(C(=O)NC23CC4CC(CC(C4)C2)C3)c(=O)n2nc(SC)nc12
Ki (Cannabinoid receptor 2 [1]): 47 nM
Emax (Cannabinoid receptor 2 [2]): 132%
IC50 (Cannabinoid receptor 2 [3]): 139 nM
Emax (Cannabinoid receptor 2 [4]): 53%
Ratio Ki (CHO): > 213
Ki (Cannabinoid receptor 1): > 10 µM
EC50 (Cannabinoid receptor 2 [5]): 494 nM

Cc1c(C(=O)c2cccc3ccccc23)c2cccc3c2n1[C@H](CN1CCOCC1)CO3
Emax (Cannabinoid receptor 2 [2]): 132%
Emax (Cannabinoid receptor 2 [4]): 53%

CCCCCn1cc(C(=O)NC2CCCCC2)c(=O)n2nc(-c3ccc(OC)cc3)nc12
Ki (Cannabinoid receptor 2 [1]): 96 nM
Ratio Ki (CHO): 61
Ki (Cannabinoid receptor 1): 5.85 µM

CCCCCn1cc(C(=O)NC2CCCCC2)c(=O)n2nc(SC)nc12
Ki (Cannabinoid receptor 2 [1]): 716 nM
Ratio Ki (CHO): > 14
Ki (Cannabinoid receptor 1): > 10 µM

CCCCCn1cc(C(=O)NC23CC4CC(CC(C4)C2)C3)c(=O)n2nc(-c3ccccc3)nc12
Emax (Cannabinoid receptor 2 [2]): 132%
IC50 (Cannabinoid receptor 2 [3]): 8.6 nM
Emax (Cannabinoid receptor 2 [4]): 53%
Ratio Ki (CHO): 146
EC50 (Cannabinoid receptor 2 [5]): 161 nM
